FGF22 binding: binders of human FGF22 protein, primary screen, FGF22 synaptogenesis inhibitor project, biophysical, thermal shift, single point; recombinant FGF22 thermal shift, SYPRO orange fluorescence; percent of sucrose octasulfate shift, DMSO zero; activity (Tm shift, normalised), % at 9.99 µM; 340,000 compounds, 1.5% hits;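 active = mean Tm shift, scaled 0 neutral to 100 positive control, at about 1.3% or above, every replicate too, limit read from the data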
ASAP1 inh: inhibitors of human ASAP1 ArfGAP activity, primary screen, biochemical, fluorescence polarization. Arf-GAP with SH3 domain, ANK repeat and PH domain-containing protein 1 (Homo sapiens), …. ASAP1-stimulated ARF1 GTP hydrolysis, GDP FP detection. inhibition, % at 16.5 µM. 360,000 compounds, 0.19% hits. AID 624377, 2012; in the data active = inhibition above about 25%
Target sequence (Q9ULH1 325-724 limits assumed): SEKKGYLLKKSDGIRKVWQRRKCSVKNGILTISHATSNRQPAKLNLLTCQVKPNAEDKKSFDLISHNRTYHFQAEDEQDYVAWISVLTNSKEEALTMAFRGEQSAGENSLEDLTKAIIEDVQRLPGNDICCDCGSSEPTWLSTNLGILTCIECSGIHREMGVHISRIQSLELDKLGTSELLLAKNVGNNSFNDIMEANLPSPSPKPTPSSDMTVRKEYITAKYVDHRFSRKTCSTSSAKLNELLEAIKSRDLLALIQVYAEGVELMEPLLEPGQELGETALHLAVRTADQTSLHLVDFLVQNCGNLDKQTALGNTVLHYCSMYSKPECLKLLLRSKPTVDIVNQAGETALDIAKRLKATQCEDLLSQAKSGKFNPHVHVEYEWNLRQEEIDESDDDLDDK
Rtt109 Vps75: inhibitors of C. albicans Rtt109/Vps75 HAT, primary screen, biochemical, ThioGlo CoA-SH fluorescence, plate reader. purified Rtt109/Vps75, 4 h. 330,000 compounds, 0.16% hits. inhibition, % at 34.9 µM. Histone acetyltransferase RTT109 (Candida albicans (strain SC5314 / ATCC MYA-2876)), …;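 active = inhibition of at least 50% in every replicate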
Target sequence (Q5AAJ8 whole entry, looked up): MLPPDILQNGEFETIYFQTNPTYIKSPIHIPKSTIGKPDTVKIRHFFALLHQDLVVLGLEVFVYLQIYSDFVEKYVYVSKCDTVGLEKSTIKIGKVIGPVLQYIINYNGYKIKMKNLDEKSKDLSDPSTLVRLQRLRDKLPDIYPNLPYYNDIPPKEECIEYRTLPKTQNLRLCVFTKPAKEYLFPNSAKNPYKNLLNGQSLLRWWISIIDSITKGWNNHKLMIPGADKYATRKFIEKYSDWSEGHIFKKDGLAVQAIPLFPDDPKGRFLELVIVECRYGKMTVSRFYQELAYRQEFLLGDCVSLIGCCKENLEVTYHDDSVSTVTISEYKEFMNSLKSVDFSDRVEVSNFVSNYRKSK
Efflux pump inh: inhibitors of Candida efflux pumps in yeast, primary screen, S. cerevisiae, Nile Red, multiplex; AID 485275, 2010; inhibition, % at 10 µM; 330,000 compounds, 0.44% hits; S. cerevisiae Candida pump triplex;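 active = plate passing quality check with inhibition over a set limit, or well fluorescence over plate mean plus 4 SD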;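 note: Nile Red retained in pooled yeast measured as flow cytometry median fluorescence; higher means more Nile Red kept so more efflux inhibition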
ARFGAP1 inhibitor: inhibitors of rat ARFGAP1 GAP activity, primary screen, biochemical, fluorescence polarization, GDP tracer; Arfgap1-stimulated ARF1 GTP hydrolysis, GDP FP detection; inhibition, % at 16.5 µM; 360,000 compounds, 0.26% hits;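 active = inhibition above a per-plate limit, mean inhibition of low control wells plus 3 SD, cut at about 25% in these data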
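Material: rat Arfgap1 catalytic domain, aa 1-136; also added: human ARF1(Δ1-17)-GTP substrate; compound dosing: one concentration, 16.5 µM, DMSO 1.26%; incubation: GTP hydrolysis reaction 2 h at 25 °C; measured by: Tracer-displacement fluorescence polarization with EDTA stop, 620/688 nm; evaluation: % inhibition from polarization; repeats: one replicate per compound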
Cmpd fluor yeast: counter-screen for efflux pump inhibitors: compound fluorescence; shares compounds with Efflux pump inh; S. cerevisiae AD/pABC3, flow cytometry; fluorescence ratio to DMSO, % at 10 µM; 1,700 compounds, 4% hits;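 active = fluorescence ratio to DMSO above its plate's cutoff, the plate mean ratio plus 5 SD, cut at about 210% in these data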;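 note: unstained yeast with no Nile Red so the signal is compound autofluorescence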
Mdr1 pump inh: inhibitors of Candida albicans Mdr1 efflux, confirmation, flow cytometry, singleplex, Cherry Pick1 set. shares compounds with Efflux pump inh. S. cerevisiae AD/CaMDR1, Nile Red efflux. inhibition, % at 10 µM. 1,700 compounds, 1% hits. AID 588518, 2011; in the data active = inhibition above about 26%;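 note: higher means more Nile Red retained so more efflux inhibition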
Cdr2 pump inh: inhibitors of Candida albicans Cdr2 efflux pump, confirmation, S. cerevisiae AD/CaCDR2, flow cytometry, cherry pick 1, singleplex | Nile Red retention | Nile Red retention ratio vs DMSO, % at 10 µM | 1,700 compounds, 4% hits | AID 588520, 2011 | shares compounds with Efflux pump inh; in the data active = Nile Red retention ratio vs DMSO above about 190%;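 note: higher ratio means more blocking of Cdr2 efflux of the dye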
CaCdr1 efflux inh: inhibitors of Candida albicans Cdr1 efflux pump, confirmation, S. cerevisiae AD/CaCDR1, flow cytometry, cherry pick 1, singleplex; shares compounds with Efflux pump inh; inhibition, % at 10 µM; 1,700 compounds, 1% hits; Nile Red efflux;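 active = inhibition above the screen-wide mean plus twice its standard deviation, cut at about 32% in these data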
ASAP1 inh confirm: ASAP1 GAP activity inhibitors, confirmation, biochemical, fluorescence polarization, human, triplicate. shares compounds with ASAP1 inh. ASAP1-stimulated Arf1 GTPase, GDP fluorescence polarization. inhibition, % at 16.5 µM. 620 compounds, 37% hits;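 active = mean inhibition over triplicates exceeds the hit threshold derived for the earlier primary screening run, cut at about 25% in these data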
Large screens that a line does not name were inactive (follow-up assays come after a bar, where shown). Shown are actives, neighbours in structure and some others; about 1.9% of the full set was active somewhere.

CC[n+]1c(/C=C/C=C/N(C(C)=O)c2ccccc2)sc2ccccc21	ASAP1 inh 45, Efflux pump inh 1.3 (no result: FGF22 binding) | Cmpd fluor yeast 309 | Mdr1 pump inh inactive | Cdr2 pump inh inactive | CaCdr1 efflux inh inactive | ASAP1 inh confirm 44
COc1ccc(/C=C2\SC(=S)N(CCC(=O)NCCCn3ccnc3)C2=O)cc1	none
Cc1ccsc1-c1nc(C(N)=O)c2[nH]c(=O)n(-c3ccc(Cl)cc3)c2n1	none | Cmpd fluor yeast inactive | Mdr1 pump inh inactive | Cdr2 pump inh inactive | CaCdr1 efflux inh inactive
O=C(Nc1cccnc1)c1ccc(-c2ccccc2)cc1	none
Cc1ccc(C(=O)N2CCC3(CC2)Oc2ccc(Cl)cc2C(=O)C32CC(c3ccccc3)=NO2)s1 (stereo unspecified)	none | Cmpd fluor yeast inactive | Mdr1 pump inh inactive | Cdr2 pump inh inactive | CaCdr1 efflux inh inactive
O=C(NCc1ccncc1)C(=O)N/N=C/c1ccccc1OCc1ccccc1	none
COc1ccc2c3c([nH]c2c1)[C@@H](CO)N(C(=O)Nc1ccc(F)cc1)CC31CN(C(=O)Nc2ccccc2)C1	none (no result: ASAP1 inh, Rtt109 Vps75, Efflux pump inh, ARFGAP1 inhibitor)
COc1ccc(-c2cc(C(=O)Nc3ccc(OC)c(OC)c3)no2)cc1	Efflux pump inh 1.4 | Cmpd fluor yeast inactive | Mdr1 pump inh inactive | Cdr2 pump inh inactive | CaCdr1 efflux inh inactive
NS(=O)(=O)c1ccc(NC(=O)CN2CCN(S(=O)(=O)/C=C/c3ccccc3)CC2)cc1	ASAP1 inh 30.2 | ASAP1 inh confirm inactive
CC(C)N(C(=O)Nc1ccc2nsnc2c1)C(C)C	ASAP1 inh 41.3 (no result: Rtt109 Vps75) | ASAP1 inh confirm inactive
COc1ccc(C(=O)Nc2cccc(C(=O)N/N=C/c3ccc(OC)cc3OC)c2)cc1	none
CN(Cc1ccccc1)C(=O)c1csc([C@@H]2O[C@H](CO)[C@@H](O)[C@H]2O)n1	none (no result: Rtt109 Vps75, Efflux pump inh)
CCN(CC)C1=NS(=O)(=O)c2cc([N+](=O)[O-])ccc21	none
Cc1ccc(C)c(OCCC(=O)NCCc2ccc(Cl)cc2)c1	none
Nc1ccc2c3c(cccc13)CC2	Efflux pump inh 1.8 (no result: FGF22 binding) | Cmpd fluor yeast inactive | Mdr1 pump inh inactive | Cdr2 pump inh inactive | CaCdr1 efflux inh inactive
CCOc1cc(C(=O)N/N=C(\C)Cc2ccc(OC)cc2)cc(OCC)c1OCC	none
CN1CCCC1CCNc1ccc2sc3ccccc3c(=O)c2c1 (stereo unspecified)	Efflux pump inh 2.0 | Cmpd fluor yeast 254.3 | Mdr1 pump inh inactive | Cdr2 pump inh inactive | CaCdr1 efflux inh inactive
CCOC(=O)Nc1ccc2c(c1)C(=NNC(N)=S)c1ccccc1-2	ASAP1 inh 26.8 (no result: Efflux pump inh) | ASAP1 inh confirm inactive
Cc1ccccc1S(=O)(=O)Nc1nc2ccccc2nc1N1CCc2ccccc2C1	Efflux pump inh 7.5 (no result: FGF22 binding) | Cmpd fluor yeast inactive | Mdr1 pump inh inactive | Cdr2 pump inh inactive | CaCdr1 efflux inh inactive
COCCCN1C(=O)C(CC(=O)NC2CC2)CC(C(=O)N2CCOCC2)=C1C (stereo unspecified)	none (no result: Rtt109 Vps75, Efflux pump inh)
Cc1cc(C)c2c(=O)[nH]c(SCC(=O)N3CCOCC3)nc2n1	none
O=C(NC1CCCCCC1)C1CCN(S(=O)(=O)c2ccc(F)cc2)CC1	none (no result: FGF22 binding, Rtt109 Vps75)
C[C@@H]1CN([C@H](C)CO)C(=O)Cc2cc(NC(=O)Nc3ccc(C(F)(F)F)cc3)ccc2O[C@@H]1CN(C)Cc1ccc2c(c1)OCO2	none (no result: ASAP1 inh, Rtt109 Vps75, Efflux pump inh, ARFGAP1 inhibitor)
N#Cc1cnn2c(C(F)(F)F)c3c(nc12)CCCC3	none
CC(C(=O)Nc1ccccc1C(=O)N1CCOCC1)N(c1ccc(Cl)cc1)S(C)(=O)=O (stereo unspecified)	Efflux pump inh 0.7 | Cmpd fluor yeast inactive | Mdr1 pump inh inactive | Cdr2 pump inh inactive | CaCdr1 efflux inh inactive
CCCN(CCC)CCNS(=O)(=O)c1ccc2c(c1)CCN2C(=O)C1CCC1	none (no result: FGF22 binding) | Cmpd fluor yeast inactive | Mdr1 pump inh inactive | Cdr2 pump inh inactive | CaCdr1 efflux inh inactive
CCN1CCN(c2cc(C)c3cc(NC(=O)CCC(=O)Nc4ccc(OC)c(OC)c4)ccc3n2)CC1	none
CN(C(=O)c1ccc(NC(=O)c2ccco2)cc1)c1ccccc1	none | Cmpd fluor yeast inactive | Mdr1 pump inh inactive | Cdr2 pump inh inactive | CaCdr1 efflux inh inactive
COc1ccccc1-c1nnc(SC(C(=O)c2c[nH]c3ccccc23)c2ccccc2)n1C (stereo unspecified)	none
COc1cc(C(=O)NC(=S)Nc2ccc([N+](=O)[O-])cc2C)cc(OC)c1OC	none
C[C@H]1CN([C@@H](C)CO)S(=O)(=O)c2ccc(-c3ccc(F)cc3)cc2O[C@H]1CN(C)C(=O)Nc1ccccc1F	none (no result: ASAP1 inh, Rtt109 Vps75, Efflux pump inh, ARFGAP1 inhibitor)
Cc1ccc(/C=C/C(=O)NCc2ccncc2)cc1	none (no result: FGF22 binding)
COc1ccc([C@H]2CN(c3ccc(OC)cc3)C(=O)[C@@H]2CC(=O)Nc2ccccc2)cc1	ASAP1 inh 28.1 (no result: Rtt109 Vps75, Efflux pump inh) | ASAP1 inh confirm inactive
Cc1cc(C)cc(NC(=O)c2ccc(NC(=O)c3ccco3)cc2)c1	none | Cmpd fluor yeast inactive | Mdr1 pump inh inactive | Cdr2 pump inh inactive | CaCdr1 efflux inh inactive

Screens as filed in PubChem.
